Assay results as given in ChEMBL document CHEMBL3865805, “Discovery and antiplatelet activity of a selective PI3Kβ inhibitor (MIPS-9922)” (Eur J Med Chem, 2016).
Calls of active or inactive are those of the source. The calls are words filed in the database; no cut-off is given here.

Legend:
[1] = molecular target: T1, Phosphatidylinositol 4,5-bisphosphate 3-kinase catalytic subunit beta isoform (Homo sapiens, UniProt P42338); assay: Inhibition of PI3Kbeta (unknown origin) expressed in baculovirus-infected fall armyworm sf21 cells co-expressing p85 by kinase-glo luminescence assay
Summary of the method: (§1)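 Recombinant p110 isoforms made by baculovirus in Sf21 cells. Kinase activity read by Kinase-Glo luminescence at 10 µM ATP. IC50 taken as the mean of at least two duplicate experiments.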
Target sequence in this assay (P42338 whole entry, canonical isoform): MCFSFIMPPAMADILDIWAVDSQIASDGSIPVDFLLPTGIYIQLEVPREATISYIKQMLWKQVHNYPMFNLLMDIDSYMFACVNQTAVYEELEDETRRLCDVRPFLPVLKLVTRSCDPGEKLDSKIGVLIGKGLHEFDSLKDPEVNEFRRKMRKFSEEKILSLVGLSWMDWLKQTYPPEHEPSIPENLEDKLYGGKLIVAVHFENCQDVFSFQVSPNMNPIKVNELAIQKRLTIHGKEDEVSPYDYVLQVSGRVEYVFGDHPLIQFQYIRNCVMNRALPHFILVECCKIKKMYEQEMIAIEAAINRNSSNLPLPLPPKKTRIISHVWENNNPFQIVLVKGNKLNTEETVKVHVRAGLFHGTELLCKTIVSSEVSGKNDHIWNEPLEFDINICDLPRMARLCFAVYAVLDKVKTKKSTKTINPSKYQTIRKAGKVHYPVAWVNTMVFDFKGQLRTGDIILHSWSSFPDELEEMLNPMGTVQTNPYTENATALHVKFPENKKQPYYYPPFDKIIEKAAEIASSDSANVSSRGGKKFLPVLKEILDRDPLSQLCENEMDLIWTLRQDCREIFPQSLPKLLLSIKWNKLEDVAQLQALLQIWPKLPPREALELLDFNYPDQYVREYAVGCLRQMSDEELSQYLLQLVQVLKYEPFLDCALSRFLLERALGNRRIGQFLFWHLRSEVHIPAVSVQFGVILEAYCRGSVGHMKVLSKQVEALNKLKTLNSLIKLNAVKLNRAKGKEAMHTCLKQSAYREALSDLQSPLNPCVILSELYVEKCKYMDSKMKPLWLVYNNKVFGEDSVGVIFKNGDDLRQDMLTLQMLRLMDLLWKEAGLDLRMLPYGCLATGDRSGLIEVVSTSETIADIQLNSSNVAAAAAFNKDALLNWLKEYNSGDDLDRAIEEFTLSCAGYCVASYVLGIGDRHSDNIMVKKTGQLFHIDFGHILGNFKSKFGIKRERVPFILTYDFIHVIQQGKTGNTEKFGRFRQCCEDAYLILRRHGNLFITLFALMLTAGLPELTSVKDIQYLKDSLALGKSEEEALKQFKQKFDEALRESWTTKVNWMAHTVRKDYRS

[2] = molecular target: T1, Phosphatidylinositol 4,5-bisphosphate 3-kinase catalytic subunit beta isoform; assay: Inhibition of PI3Kbeta in human washed platelets assessed as suppression of ADP-induced platelet aggregation at 1 to 1000 nM preincubated for 5 mins followed by ADP stimulation after 10 mins by light transmission aggregometric analysis
Summary of the method: (§2)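 Washed human platelets in a conventional aggregometer. Aggregation induced by ADP; IC50 taken from the dose-response curve.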
Target sequence in this assay (P42338 whole entry, looked up, canonical isoform): as the sequence (P42338 whole entry, canonical isoform) above

[3] = Inhibition of PI3Kbeta in human washed platelets assessed as suppression of TRAP-induced platelet aggregation at 10 to 1000 nM preincubated for 5 mins followed by TRAP stimulation after 10 mins by light transmission aggregometric analysis
[4] = molecular target: T1, Phosphatidylinositol 4,5-bisphosphate 3-kinase catalytic subunit beta isoform; assay: Inhibition of PI3Kbeta in human washed platelets assessed as suppression of ADP-induced platelet aggregation preincubated for 5 mins followed by ADP stimulation after 10 mins by light transmission aggregometric analysis; summary of the method: as §2
Target sequence in this assay (P42338 whole entry, looked up, canonical isoform): as the sequence (P42338 whole entry, canonical isoform) above

[5] = Drug level in iv dosed rat serum after 60 mins by LC-MS analysis; type: ADME, organism-based; details: read-out: Drug uptake
[6] = molecular target: T1, Phosphatidylinositol 4,5-bisphosphate 3-kinase catalytic subunit beta isoform; assay: Inhibition of PI3Kbeta in human washed platelets assessed as suppression of ADP-induced platelet aggregation at 0.5 uM preincubated for 5 mins followed by 25 uM ADP stimulation after 10 mins by light transmission aggregometric analysis
Summary of the method: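 Washed human platelets in an aggregometer. Inhibitor at 0.5 µM. Aggregation induced by 5, 10 or 25 µM ADP; percent inhibition read.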
Target sequence in this assay (P42338 whole entry, looked up, canonical isoform): as the sequence (P42338 whole entry, canonical isoform) above

[7] = Drug level in iv dosed rat serum after 5 mins by LC-MS analysis; type: ADME, organism-based; details: read-out: Drug uptake
Platelet [8] = assay: Antiplatelet activity against human washed platelets assessed as reduction in shear-induced stationary platelet adhesionto vWF matrix at 2 uM preincubated for 5 mins followed by blood perfusion after 4 mins; type: functional, cell-based
Summary of the method: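 Human whole blood, anticoagulated, perfused over a vWf matrix at 1800 s^-1 for 4 min; stationary platelet adhesion scored. Vehicle DMSO 0.25% taken as 100%. Drug tested up to 5 µM. t test against 0.1 µM drug.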

[9] = molecular target: T2, Phosphatidylinositol 4,5-bisphosphate 3-kinase catalytic subunit delta isoform (Homo sapiens, UniProt O00329); assay: Inhibition of PI3Kdelta (unknown origin) expressed in baculovirus-infected fall armyworm sf21 cells co-expressing p85 by kinase-glo luminescence assay; summary of the method: as §1
T2 sequence (O00329 whole entry): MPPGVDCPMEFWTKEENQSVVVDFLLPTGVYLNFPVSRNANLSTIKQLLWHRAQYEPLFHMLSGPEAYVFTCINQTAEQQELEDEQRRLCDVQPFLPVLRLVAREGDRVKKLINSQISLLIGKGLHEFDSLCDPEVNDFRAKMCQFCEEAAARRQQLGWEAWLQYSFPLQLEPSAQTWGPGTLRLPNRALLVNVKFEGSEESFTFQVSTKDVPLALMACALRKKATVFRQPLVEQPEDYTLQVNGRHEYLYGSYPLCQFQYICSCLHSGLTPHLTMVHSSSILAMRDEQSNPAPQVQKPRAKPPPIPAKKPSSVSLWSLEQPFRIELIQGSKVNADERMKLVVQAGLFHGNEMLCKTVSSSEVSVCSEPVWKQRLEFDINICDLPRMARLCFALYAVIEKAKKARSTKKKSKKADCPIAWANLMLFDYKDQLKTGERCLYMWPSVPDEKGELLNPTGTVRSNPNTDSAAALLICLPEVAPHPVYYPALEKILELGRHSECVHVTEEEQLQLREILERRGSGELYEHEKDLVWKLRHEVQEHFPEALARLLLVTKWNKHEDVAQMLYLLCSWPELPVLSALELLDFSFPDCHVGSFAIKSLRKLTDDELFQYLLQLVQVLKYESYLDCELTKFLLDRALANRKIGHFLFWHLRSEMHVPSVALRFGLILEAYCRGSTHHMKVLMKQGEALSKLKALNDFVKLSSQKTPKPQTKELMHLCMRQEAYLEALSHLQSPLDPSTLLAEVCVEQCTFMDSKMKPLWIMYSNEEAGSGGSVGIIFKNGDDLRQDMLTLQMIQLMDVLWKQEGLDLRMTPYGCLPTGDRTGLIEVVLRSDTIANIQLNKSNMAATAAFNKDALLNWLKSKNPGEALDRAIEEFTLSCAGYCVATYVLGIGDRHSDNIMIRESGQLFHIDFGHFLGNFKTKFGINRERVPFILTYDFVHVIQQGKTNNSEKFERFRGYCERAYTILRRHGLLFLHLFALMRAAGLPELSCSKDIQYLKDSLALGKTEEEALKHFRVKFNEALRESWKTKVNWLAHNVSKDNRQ

Platelet [10] = assay: […] activity in human washed platelets assessed as […] ADP-induced platelet aggregation at 10 to 1000 nM preincubated for 5 mins followed by ADP stimulation after 10 mins by light transmission aggregometric analysis; type: functional, cell-based

SMILES | IC50 [1] | IC50 [9] | further results
NCC(=O)NC1CCN(c2nc(N3CCOCC3)nc(-n3c(C(F)F)nc4ccccc43)n2)CC1 | 1.33 µM | – | –
NCC1CCN(c2nc(N3CCOCC3)nc(-n3c(C(F)F)nc4ccccc43)n2)CC1 | 0.811 µM | – | –
C[C@H](N)C(=O)N1CCN(c2nc(N3CCOCC3)nc(-n3c(C(F)F)nc4ccccc43)n2)CC1 | – | – | inhibition [2]: Active
O=C([C@@H]1CCCN1)N1CCN(c2nc(N3CCOCC3)nc(-n3c(C(F)F)nc4ccccc43)n2)CC1 | – | – | inhibition [3]: Active; inhibition [4]: Dose-dependent effect
Cc1cc(C(C)Nc2ccccc2)c2nc(N3CCOCC3)cc(=O)n2c1 (stereo not drawn) | – | – | concentration at 1 h [5]: 0.2 µM; inhibition [6]: Active; concentration at 5 min [7]: 2 µM; inhibition (Platelet [8]): Active
C[C@@H](N)C(=O)N1CCC(c2nc(N3CCOCC3)nc(-n3c(C(F)F)nc4ccccc43)n2)CC1 | 3.2 µM | 0.74 µM | –
O=C([C@H]1CCCN1)N1CCN(c2nc(N3CCOCC3)nc(-n3c(C(F)F)nc4ccccc43)n2)CC1 | 0.036 µM | 0.012 µM | inhibition [3]: Active; inhibition [4]: Dose-dependent effect
C[C@H](N)C(=O)N1CCC(c2nc(N3CCOCC3)nc(-n3c(C(F)F)nc4ccccc43)n2)CC1 | 0.54 µM | 1.09 µM | –
FC(F)c1nc2ccccc2n1-c1nc(NC2CCNCC2)nc(N2CCOCC2)n1 | 2.11 µM | – | –
NC1CCCN(c2nc(N3CCOCC3)nc(-n3c(C(F)F)nc4ccccc43)n2)C1 (stereo not drawn) | 0.554 µM | – | –
NC1CCN(c2nc(N3CCOCC3)nc(-n3c(C(F)F)nc4ccccc43)n2)CC1 | 0.955 µM | – | –
NCCCC[C@H](N)C(=O)N1CCN(c2nc(N3CCOCC3)nc(-n3c(C(F)F)nc4ccccc43)n2)CC1 | – | – | Activity (Platelet [10]): Active
O=C(C1CCNCC1)N1CCN(c2nc(N3CCOCC3)nc(-n3c(C(F)F)nc4ccccc43)n2)CC1 | 3.21 µM | 0.33 µM | –
NCCC1CCN(c2nc(N3CCOCC3)nc(-n3c(C(F)F)nc4ccccc43)n2)CC1 | 0.19 µM | 1 µM | inhibition [3]: Active; inhibition [2]: Active
CC(C)C[C@H](N)CC(=O)N1CCN(c2nc(N3CCOCC3)nc(-n3c(C(F)F)nc4ccccc43)n2)CC1 | > 10 µM | 9.1 µM | –
NCC(=O)NCC1CCN(c2nc(N3CCOCC3)nc(-n3c(C(F)F)nc4ccccc43)n2)CC1 | 0.428 µM | – | –
NCC(=O)NC1CCCN(c2nc(N3CCOCC3)nc(-n3c(C(F)F)nc4ccccc43)n2)C1 (stereo not drawn) | 1.21 µM | – | –
N[C@@H](CC(=O)N1CCN(c2nc(N3CCOCC3)nc(-n3c(C(F)F)nc4ccccc43)n2)CC1)c1ccccc1 | 1.8 µM | 17 µM | –
O=C(C1CCCN1)N1CCC(c2nc(N3CCOCC3)nc(-n3c(C(F)F)nc4ccccc43)n2)CC1 (single isomer, unassigned) | 2 µM | – | –
NCC(=O)N1CCC(Nc2nc(N3CCOCC3)nc(-n3c(C(F)F)nc4ccccc43)n2)CC1 | 1.06 µM | – | –
CC(=O)NC1CCN(c2nc(N3CCOCC3)nc(-n3c(C(F)F)nc4ccccc43)n2)CC1 | 0.521 µM | – | –
NCC(=O)N1CCC(c2nc(N3CCOCC3)nc(-n3c(C(F)F)nc4ccccc43)n2)CC1 | 0.36 µM | 0.12 µM | –
